The values that follow come from PubChem BioAssay.

Values without a mark were called inactive. Records with an inconclusive call do not appear. Calls of active or inactive are those of the source.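 The calls were made as follows, unless noted: active = viability increase at or above a cutoff of the median across tested compounds plus 3 SD (cut at about 8.5% in these data, passing the limit was not always enough); inconclusive = some gains above the cutoff, reason not given; inactive = the rest.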

Test [1] is described as follows: OD615 S. cerevisiae growth inhibition, permissive medium, pilot counter-assay, permissive growth control for S. cerevisiae lifespan shortening project (AID 705;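 active = growth inhibition above 25% in both replicates, a cutoff set 3 SD above the mean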). The note with it: OD615, 24 h, at 10 µM, active compounds read high. A digest of the protocol:
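System: Engineered DeaD yeast | Buffer or medium: SC raffinose/galactose permissive medium | Doses: 10 µM single dose, 0.25% DMSO | Times: 24 h exposure, 30 °C | Measured by: OD615 turbidity read | Read-out: Yeast growth inhibition indicated by reduced 24 h OD615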

Test [2] in a line: Restrictive medium S. cerevisiae growth inhibition, OD615, pilot screen of yeast lifespan reduction project, restrictive growth control (AID 706;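 active = growth inhibition above a set limit, 3 SD over mean compound inhibition, in both replicates, cut at about 43% in these data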;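 also: modified DeaD lifespan yeast strain shifted to restrictive glucose medium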). The conditions noted are these: OD615, 48 h, at 10 µM, active compounds read high. A digest of the protocol:
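Assay system: engineered S. cerevisiae DeaD strain; Buffer or medium: CSMM-D glucose medium; Dosing: 10 µM compound, 0.25% DMSO; Times: cell pre-growth 4 h, compound exposure 48 h, 30 °C; Detection: absorbance (optical density) measured at 615 nm.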

A short description of test [3]: viability gain of MRP-1-high H69AR cells under doxorubicin, pilot screen, MRP-1 activator project, CellTiter-Glo, duplicate (AID 807).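 Also: compound pretreatment 18-22 h then 72 h combined with doxorubicin; 0% = doxorubicin alone and 100% = vehicle without doxorubicin.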 The conditions noted are these: H69AR viability with doxorubicin, CellTiter-Glo luminescence; at 10 µM; active compounds read high.
The nature of test [4]: growth suppression of beta-catenin knockout HCT116, pilot screen, human colon tumor cells (AID 823;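 active = cell viability at or below a set limit in both duplicate runs, the limit being the all-compound median minus 4 SD, cut at about 23% in these data, passing the limit was not always enough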;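 also: 0% = wells killed by 20 µM Hyamine and 100% = untreated DMSO cell wells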). The conditions noted are these: CellTiter-Glo, 60 h, at 10 µM, active compounds read low. In general terms: ATP-based viability assays read luminescence as a measure of living cells.
Test [5] in a line: growth suppression of PTEN-deleted HCT116, pilot screen, cell-based, HCT116 clonal line, CellTiter-Glo (AID 824;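 active = viability at or below 27.92% in each of two runs, the all-compound median minus 4 SD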;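 also: 0% = 20 µM Hyamine control and 100% = vehicle cell control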). The note with it: 60 h, at 10 µM, active compounds read low.
Test [6] can be described thus: inhibitors of the yeast RAM network, pilot screen, dse1pr::URA3 reporter, 5-FOA selection (AID 869;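 active = inhibition over a set limit, the all-compound mean plus 3 SD, in both replicate runs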;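 also: 0% = DMSO wells with no growth and 100% = 10 µM 1-NA-PP1 with full growth; RAM network block rescues cells from 5-FOA so hits raise OD615 growth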). The note with it: S. cerevisiae dse1pr::URA3 5-FOA growth, OD615, 2 d; at 10 µM; active compounds read high; strain carries analog-sensitive mutant Cbk1 kinase.
A short description of test [7]: RAM signaling pathway blockade in yeast – S. cerevisiae, Pdr1DBD-CYC8 efflux-inhibited sensitized strain, primary screen (AID 1298;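 active = RAM network inhibition above 8.4% in each of two replicates, 3 SD over the compound average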;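 also: 0% = DMSO untreated cells without growth and 100% = 10 µM 1-NA-PP1 full growth; higher means more yeast growth rescued from 5-FOA killing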). The note with it: S. cerevisiae cbk1-as DSE1-URA3 strain, 5-FOA growth OD615, 2 d; at 50 µM; active compounds read high.

`Cc1ccc(/C=N/n2c(C)nnc2C)cc1`: the growth inhibition in test [1] was -5.29%; in test [2], -2.88%. Moreover, in test [3], the viability increase was -1.74%. In addition, the viability (usually a read-out of living cells in per cent, often relative to untreated cells) was 87.4% in test [4] and 99.1% in test [5]. Also, the inhibition – broadly, the drop in the measured response relative to a control, in per cent – in test [6] is 0.135%. The RAM network inhibition in test [7] is 0.41%.
Regarding `Cc1cc(N2CCOCC2)c2c(N)c(Br)cc(C)c2n1`, the growth inhibition in test [1] was -14%; in test [2], -15.8%. Moreover, in test [3], the viability increase is -5.84%. Besides, the viability in test [4] was 80.1%; in test [5], 76.4%. Further, the inhibition in test [6] is 1.16%. In test [7], the RAM network inhibition is 3.17%.
Consider `COCCOC(=O)C1=C(C)NC2=C(C(=O)CCC2)C1c1cc2c(cc1Br)OCO2` (stereo unspecified), for which the values for the growth inhibition in test [1] and in test [2] were -18.1% and -17%, respectively. Also, in test [3], the viability increase is -0.03%. Besides, the viability in test [4] is 92.4%; in test [5], 102%. For the same compound, the inhibition in test [6] is 1.16%. For the same compound, the RAM network inhibition in test [7] is 5.69%.
In the case of `O=C1O/C(=C\C(=O)N2CCOCC2)c2ccccc21`, the growth inhibition in test [1] is -2.53%; in test [2], 2.46%. Further, the viability increase in test [3] was -1.56%. The viability in test [4] was 94.5%; in test [5] it was 99.2%. In addition, in test [6], the inhibition is 2.46%. Also, in test [7], the RAM network inhibition was 4.69%.
`COc1ccccc1S(=O)(=O)Cc1ccc(C(=O)N2CCCC2)o1`: the growth inhibition in test [1] is -3.58%; in test [2] it was -4.36%. Besides, the viability increase in test [3] is -1.51%. In addition, the viability in test [4] was 108%; in test [5], 101%. In addition, the inhibition in test [6] is 0.935%. In addition, in test [7], the RAM network inhibition is 0.94%.
As for `CCCc1cc(C(=O)Nc2sc(C(C)=O)c(C)c2C(=O)OCC)no1`, the growth inhibition is -18.8% in test [1] and -30.5% in test [2]. Also, the viability increase in test [3] was -4.9%. The viability is 86.2% in test [4] and 78.4% in test [5]. Further, in test [6], the inhibition was 1.46%. Besides, in test [7], the RAM network inhibition is 3.25%.
On to `COc1ccc(C(=O)N2CCC(C(=O)Nc3cccc(C)c3)CC2)cc1OC`, for which the growth inhibition in test [1] is -0.875%; in test [2], -15.3%. Also, in test [3], the viability increase is -2.37%. Moreover, the viability in test [4] was 106%; in test [5], 96.7%. The inhibition in test [6] is 0.29%. Further, in test [7], the RAM network inhibition was 2.75%.
Regarding `CC(C)CCSc1nnc(Cn2c(=O)sc3ccccc32)n1C`, the growth inhibition in test [1] was -10.3%; in test [2], 2.02%. In test [3], the viability increase was 0.27%. Moreover, the viability in test [4] is 79.8%; in test [5] it was 83.5%. The inhibition in test [6] was 1.08%. Further, the RAM network inhibition in test [7] was 4.4%.
In the case of `CC(=O)Nc1ccc(S(=O)(=O)Nc2nc3ccccc3nc2Sc2nncn2C)cc1`, the growth inhibition is 1.94% in test [1] and 11.7% in test [2]. In test [3], the viability increase was -2.89%. Besides, the viability in test [4] and in test [5] was 98.1% in each case. Also, the inhibition in test [6] was 1.86%. Also, in test [7], the RAM network inhibition was 2.12%.
With `CCCn1c(CN2CCN(C(=O)c3ccco3)CC2)nc2c1c(=O)n(C)c(=O)n2C`, the growth inhibition in test [1] was -14.1%; in test [2], -25.5%. The viability increase in test [3] was -1.84%. For the same compound, the viability in test [4] was 97%; in test [5], 93.8%. In addition, in test [6], the inhibition is 0.34%. Further, the RAM network inhibition in test [7] was 2.82%.
Consider `Cc1oc(-c2cccc(Cl)c2)nc1CN1CCC(C(=O)NCCCN2CCCC2=O)CC1`, for which the growth inhibition is -1.65% in test [1] and -10.2% in test [2]. Also, the viability increase in test [3] is -3.95%. Also, the viability in test [4] was 85.8%; in test [5] it was 93.5%. Besides, the inhibition in test [6] is 0.59%. The RAM network inhibition in test [7] is 2.35%.
`CN(C(=O)c1ccccc1C(=O)c1ccccc1)C1CCS(=O)(=O)C1` (stereo unspecified): the growth inhibition was -8.28% in test [1] and 3.21% in test [2]. In test [3], the viability increase was -1.54%. Moreover, the viability was 96.6% in test [4] and 95.4% in test [5]. In test [6], the inhibition is -0.06%. In addition, the RAM network inhibition in test [7] is 1.85%.
As to `CCNc1ccc(C(=O)OCC)cc1NC(=O)c1cccc(N(C)C)c1`, the growth inhibition in test [1] is -8.58%; in test [2], 2.37%. The viability increase in test [3] was -5.51%. Besides, the figures for the viability in test [4] and in test [5] were 18.4% (active) and 19.1% (active), respectively. For the same compound, the inhibition in test [6] is 0.385%. The RAM network inhibition in test [7] is 2.72%.
For `CC1CCCN(Cc2nc3c(c(=O)n(C)c(=O)n3C)n2CC(=O)c2ccccc2)C1` (stereo unspecified), the growth inhibition in test [1] is -8.04%; in test [2], -16.3%. Further, the viability increase in test [3] was -4.65%. The viability in test [4] was 78.2%; in test [5] it was 81.2%. Further, the inhibition in test [6] is -0.325%. Further, in test [7], the RAM network inhibition is 4.05%.
Take `O=C(NC1CCCCCC1)C1CCCN1S(=O)(=O)c1cccc2cccnc12` (stereo unspecified): the values for the growth inhibition in test [1] and in test [2] were -10.1% and -8%, respectively. In addition, in test [3], the viability increase was -0.87%. Also, the viability is 90.9% in test [4] and 92.1% in test [5]. In test [6], the inhibition was 0.69%. Moreover, the RAM network inhibition in test [7] is 3.74%.
For the compound `Cc1ccc(C)c(NC(=O)C2CC=CCC2C(=O)O)c1` (stereo unspecified), the growth inhibition in test [1] was 3.24%; in test [2], 5.03%. Moreover, the viability increase in test [3] was -0.5%. Moreover, the viability was 101% in test [4] and 104% in test [5]. The inhibition in test [6] was 1.96%. Besides, in test [7], the RAM network inhibition is 4.68%.
As to `O=C(Nc1nc(-c2ccccc2)cs1)c1cccs1`, the growth inhibition in test [1] is -5.78%; in test [2], -1.27%. In addition, in test [3], the viability increase was -1.21%. Moreover, the viability is 66.3% in test [4] and 72.8% in test [5]. Further, the inhibition in test [6] is -0.845%. In addition, the RAM network inhibition in test [7] is 2.45%.
Regarding `Nc1c(C(=O)Nc2ccc(Cl)cc2)oc2ccccc12`, the results for the growth inhibition in test [1] and in test [2] were -21% and -20.9%, respectively. The viability increase in test [3] was -4.54%. Also, the viability in test [4] is 75.3%; in test [5] it was 72.9%. The inhibition in test [6] is 2.38%. Also, the RAM network inhibition in test [7] is 2.51%.
